Bioassay records (PubChem)
ADAM10 inh: inhibits human ADAM10; O14672; 370,000 tested, 0.62% active; AID 720582; inhibition, % at 7 µM; recombinant ADAM10, EDANS/DABCYL FRET peptide cleavage, 3 h;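 active = inhibition above a per-campaign cutoff equal to the mean of compounds falling between control-based bounds plus 3 SD, cut at about 20% in these data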
SENP1 FRET inh: blocks the human SENP1 SUMO protease catalytic domain | Q9P0U3 | recombinant SENP1 catalytic domain, CyPet-SUMO1-YPet FRET cleavage | inhibition, % at 10 µM | 360,000 tested, 0.21% active;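 active = inhibition at least 30% at 10 µM, raw YFP signal under a set limit, fluorescence ratio 0.5 to 1.5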
Target sequence (Q9P0U3 419-644 limits assumed): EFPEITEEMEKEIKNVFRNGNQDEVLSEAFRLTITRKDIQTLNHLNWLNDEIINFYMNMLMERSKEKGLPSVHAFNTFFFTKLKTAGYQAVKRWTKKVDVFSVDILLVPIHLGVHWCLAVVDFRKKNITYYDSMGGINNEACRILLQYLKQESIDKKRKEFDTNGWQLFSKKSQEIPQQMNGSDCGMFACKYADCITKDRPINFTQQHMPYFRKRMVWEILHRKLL
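Assay system: hSENP1 catalytic domain, recombinant. Amount: SENP1 enzyme, 20 pM final. Schedule: 50 min reaction, RT, dark. Technique: FRET, CFP and YFP emission. Control set: no-enzyme wells low, DMSO-plus-enzyme wells high control.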
FAS-TE inh: inhibitors of human fatty acid synthase thioesterase domain; P49327; recombinant FAS-TE, OMFH fluorogenic substrate, fluorescence endpoint; inhibition, % at 15 µM; 360,000 tested, 0.67% active;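 active = compounds whose normalised, plate-corrected inhibition of enzyme fluorescence in the single-dose primary screen is 50% or more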
ADAM17 inh: ADAM17 inhibition, QFRET primary screen | P78536 | recombinant ADAM17, EDANS/DABCYL FRET peptide cleavage | inhibition, % at 6.95 µM | 370,000 tested, 0.83% active | AID 720648;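 active = inhibition above the mean of compounds lying between control limits plus 3 SD, set per campaign, cut at about 8.5% in these data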
SENP1 inh conf: confirmation of human SENP1 SUMO protease inhibitors; shares compounds with SENP1 FRET inh; AID 651678; recombinant SENP1, CyPet-SUMO1-YPet FRET cleavage; inhibition, % at 10 µM; 520 tested, 34% active; in the data active = inhibition mostly above about 35%, no sharp cut-off; inactive = mostly below about 32%
SENP1 kinetic: SENP1 (human) inhibition, kinetic confirmation; shares compounds with SENP1 FRET inh; recombinant SENP1, CyPet-SUMO1-YPet FRET kinetic cleavage; inhibition, % at 10 µM; 520 tested, 26% active; in the data active = inhibition mostly above about 32%, no sharp cut-off; inactive = mostly below about 29%
Numbers stand for hits; – = inactive; · = no result given; ! = not confirmed by another sample. An excerpt weighted towards active compounds, which were near 1.9% of everything screened.

SMILES | ADAM10 inh | SENP1 FRET inh | FAS-TE inh | ADAM17 inh | SENP1 inh conf | SENP1 kinetic
CS(=O)(=O)c1ccc2nc(NC(=O)C3=NN(c4ccccc4)C(=O)CC3)sc2c1 | – | – | – | – | · | ·
O=C(NCC1CCCO1)c1sc(=S)n2c1[nH]c(=O)c1ccc(C(=O)N3CCCCC3)cc12 (configuration not stated) | – | 31 | – | – | 42 | –
O=C(C1=C(Nc2ccccc2)c2ccccc2S(=O)(=O)N1)c1ccccc1 | – | 49 | – | – | – | –
Cc1cc2nc3n(c2cc1C)CC1CC(C(=O)NCc2cccc(Br)c2)N(C)C31 (configuration not stated) | – | – | – | – | · | ·
O=S(=O)(c1cccc(-c2csc(-c3cccnc3)n2)c1)N1CCCCC1 | – | – | – | – | · | ·
O=C(OCc1cn(Cc2ccc(F)c(F)c2)nn1)N1CCOCC1 | – | · | · | – | · | ·
COC(=O)C[C@H]1CC[C@@H]2[C@@H](COc3ccc(NC(=O)Nc4ccccc4OC)cc3C(=O)N2C)O1 | – | · | · | – | · | ·
COc1ccc(OC)c(/C=C2\SC(=S)N(N3CCOCC3)C2=O)c1 | – | 39 | – | – | – | –
Cn1c(=O)oc2cc(S(=O)(=O)Nc3cccc4c3CCCC4)ccc21 | – | 33 | – | – | – | –
Cc1ccccc1NCC(=O)N/N=C/c1c(C)c(C(=O)c2ccc(Cl)cc2)n2ccccc12 | – | – | – | – | · | ·
COc1ccc(N/N=C(/C)c2cnnc(-c3ccccc3)n2)cc1 | – | 66 | – | – | – | –
Cc1nc2ccc(NS(=O)(=O)c3ccc(F)c(F)c3)cc2s1 | – | 54 | – | – | – | –
O=C(N/N=C/c1ccc(N2CCOCC2)cc1)c1cccs1 | – | 32 | – | – | – | –
O=C(Nc1nc(Cc2ccccc2)c(-c2ccccc2)n1Cc1ccccc1)c1ccccc1 | – | · | · | – | · | ·
COc1ccc(/C=C/C(=O)Nc2ccc(OC)cc2[N+](=O)[O-])cc1 | – | 64 | – | – | – | –
C#CCN1CC(N(C)CCOC(=O)c2cc(C)cc(C)c2)CS1(=O)=O (configuration not stated) | – | · | · | – | · | ·
CCOC(=O)c1sc(NC(=O)CSc2n[nH]c(C)n2)nc1C | – | – | – | – | · | ·
CC1CC(C)CN(CCCNS(=O)(=O)c2ccc3c(c2)oc(=O)n3C)C1 (configuration not stated) | – | 33 | – | – | – | –
COc1ccc(/C=C2/SC(=S)N(NS(=O)(=O)c3ccccc3)C2=O)cc1 | – | – | – | – | · | ·
COc1ccc(N=Nc2nc3cc(Br)c(Br)cc3n2C)c(OC)c1 | – | 61 | – | – | – | 44
CCCN1CCN(CCCNC(=O)CN2C(=O)c3cccnc3Oc3ccc(Cl)cc32)CC1 | – | – | – | – | · | ·
Cc1nc2ccc(NS(=O)(=O)c3ccc(Br)cc3)cc2s1 | – | 41 | – | – | – | –
O=[N+]([O-])c1ccc(-c2cn(-c3ccccc3F)c(=S)[nH]2)cc1 | – | 30 | – | – | – | –
OCCNC(=S)Nc1ccc2nsnc2c1 | – | 36 | – | – | – | –
CCC(NC(=O)c1ccc([N+](=O)[O-])cc1[N+](=O)[O-])c1ccccc1 (configuration not stated) | – | – | – | – | · | ·
SMILES | ADAM10 inh | SENP1 FRET inh | FAS-TE inh | ADAM17 inh | SENP1 inh conf | SENP1 kinetic
O=C1CCC2(CCC(c3ccccc3)CC2)N1CC[C@@H](O)c1ccccc1 (some centres not stated) | – | · | · | – | · | ·
C[C@H]1[C@@H](NC(=O)Cc2ccsc2)CC[C@@]23CCCN2C(=O)CCC[C@@H]13 | – | · | · | – | · | ·
CCc1cccc(CC)c1-n1c(SCC(=O)N2CCc3ccccc3C2)nnc1-c1cccnc1 | – | 37 | – | – | – | –
O=CN1Cc2[nH]c3ccccc3c2N(c2ccc(Cl)cc2)C1=O | – | 31 | – | – | – | –
Cc1nc2ccc(NS(=O)(=O)c3ccccc3F)cc2s1 | – | 55 | – | – | – | 38
CN(N=Cc1cccc2cccnc12)c1ccc([N+](=O)[O-])cc1[N+](=O)[O-] | – | 31 | – | – | 35 | –
Nc1ccc2c(c1)C(=NO)c1cc([N+](=O)[O-])ccc1-2 | – | 83 | – | – | 86 | 47
CN1CCN(S(=O)(=O)c2cccc(C(=O)NCCOc3ccccc3)c2)CC1 | – | – | – | – | · | ·
CS(=O)(=O)c1ccc(Cl)c(C(=O)NCC2CCCCC2)c1 | – | – | – | – | · | ·
Fc1ccc(-c2cnn3c(-c4ccncc4)ccnc23)cc1 | – | – | – | – | · | ·
Nc1c2c(nc3cccc(Cl)c13)N(c1ccccc1)CC2 | – | 55 | – | – | – | –
CCN(C[C@H]1N[C@@](Cc2ccccc2)(C(=O)OC)[C@H]2C(=O)N(Cc3ccccc3)C(=O)[C@@H]12)C(=O)Nc1ccc(C)cc1 | – | – | – | – | · | ·
Nc1nn(-c2ccccc2)c2ccc([N+](=O)[O-])cc12 | – | 32 | – | – | – | –
C/C(=N\NC(=O)c1ccccc1F)c1ccc2c(c1)Nc1ccccc1S2 | – | 35 | – | – | 60 | 39
Cc1sc(-c2ccccn2)nc1OC(=O)c1cccc(Cl)c1Cl | – | 36 | – | – | – | 50
COC(=O)c1ccc(-c2nc(O)c(C)s2)cc1 | – | 41 | – | – | 87 | 56
O=c1c2ccccc2nc(/C=C/c2cc(Br)ccc2O)n1CCO | – | 76 | – | – | 84 | 45
Cc1ccccc1NC(=O)N(C)[C@H]1C[C@H]2c3[nH]c4c(-c5ccc6c(c5)OCO6)cccc4c3CCN2C[C@H]1[C@H](C)O | – | · | · | – | · | ·
CCn1c(=O)c([N+](=O)[O-])c(N2CCSCC2)c2ccccc21 | – | – | – | – | · | ·
N#Cc1c(C(F)(F)F)cc(-c2ccc(Cl)c(Cl)c2)nc1SCCN1CCOCC1 | · | 38 | – | · | – | –
Fc1ccc(-c2cnn3c(-c4cccs4)ccnc23)cc1 | – | 56 | – | – | – | –
Nc1ccc2c(c1)C(=O)N(CC1CCCO1)C2=O (configuration not stated) | – | 62 | – | – | 65 | 48
CN1CCN(S(=O)(=O)c2ccc3c(c2)oc(=O)n3C)CC1 | – | 33 | – | – | – | –
CCC[C@H]1[C@@H](NC(=O)C#Cc2ccccc2)CC[C@@]23CCCN2C(=O)CCC[C@@H]13 | – | · | · | – | · | ·
COC(=O)c1ccc(C(=O)OC)c(NC(=O)N2c3ccccc3Sc3ccccc32)c1 | – | – | – | – | · | ·
O=C(Nc1ccc(Cl)c(Cl)c1)C1CCCN1S(=O)(=O)c1cccc2cccnc12 (configuration not stated) | – | · | · | – | · | ·
CCC(NC(=O)C1CCCN(c2ncccn2)C1)c1ccccc1 (configuration not stated) | – | · | · | – | · | ·
